Experimental data published in PMC9055608 (RSC Advances, 2020).

Legend:
[1] = tested on: LO2 human normal liver cells; assay: MTT assay, cytotoxicity against normal cell line LO2; format: cell-based
Procedure, shortened: (§1)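 Cells seeded at about 4000–5000/well and allowed 24 h to adhere. MTT for 4 h, formazan dissolved in DMSO, absorbance read, and inhibition rate per concentration reported.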

[2] = tested on: GES-1 human normal gastric epithelial cells; assay: MTT assay, cytotoxicity against normal cell line GES-1; format: cell-based; conditions: for OD value (mean ± SD): GES-1
Procedure, shortened: as §1

SKBR3 = assay: MTT cell proliferation assay, SKBR3; format: cell-based, human; conditions: Homo sapiens, SK-BR-3, 72 h
Procedure, shortened: (§2)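 ATCC lines grown in DMEM or RPMI-1640 with 10% heat-inactivated FBS and 1% penicillin/streptomycin at 37 °C, 5% CO2. Log-phase cells seeded at about 4000–5000/well and left to adhere 24 h. Sextuplicate wells, 72 h. MTT for 4 h, then DMSO and absorbance. IC50 taken from dose–response curves.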

N87 = assay: MTT cell proliferation assay, N87; format: cell-based, human; conditions: Homo sapiens, 72 h
Procedure, shortened: as §2

SKMEL-28 = assay: MTT cell proliferation assay, SKMEL-28; format: cell-based, human; conditions: Homo sapiens, SK-MEL-28, 72 h
Procedure, shortened: as §2

Tissue distribution = format: in vivo, SD rats; conditions: for CL / AUC(0-inf): rat; for CL: tail vein injection of DHDK solution; for AUC(0-inf): iv, 14 mg/kg
Procedure, shortened: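 SD rats (12 male, 12 female), fasted 12 h, received an intravenous dose of 14 mg kg−1 test-compound micelles. Six rats were killed at each of 0.25, 1, 4 and 24 h. Heart, liver, spleen, lung and kidney were rinsed in ice-cold saline, weighed, homogenised and stored at −80 °C. Samples were extracted with MTBE using curcumin internal standard. Analysis was by C18 LC-ESI-MS/MS (formic acid/acetonitrile gradient, MRM m/z 294.98→106.67).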

SKOV3 = assay: MTT cell proliferation assay, SKOV3; format: cell-based, human; conditions: Homo sapiens, SK-OV-3, 72 h
Procedure, shortened: as §2

MDA-MB453 = assay: MTT cell proliferation assay, MDA-MB453; format: cell-based, human; conditions: Homo sapiens, MDA-MB-453, 72 h
Procedure, shortened: as §2

MCF-7 = assay: MTT cell proliferation assay, MCF-7; format: cell-based, human; conditions: Homo sapiens, MCF7, 72 h
Procedure, shortened: as §2

in vivo = format: in vivo, rats
[3] = Homo sapiens, GES1, read-out: Inhibition rate

Q: Which inhibition at 0.14 µM ([1]; Homo sapiens, read-out: Inhibition rate, LO2, DHDK 0.14 μmol·L^−1) does the source give for `O=C(/C=C/CCc1ccc(O)cc1)/C=C/c1ccc(O)cc1` [DHDK, (1E,4E)-1,7-Bis(4-hydroxyphenyl)hepta-1,4-dien-3-one] here?
A: 1.36%

Q: And the inhibition at 0.42 µM ([1]; Homo sapiens, read-out: Inhibition rate, LO2, DHDK 0.42 μmol·L^−1)?
A: 1.51%

Q: And the inhibition at 1.26 µM ([1]; Homo sapiens, read-out: Inhibition rate, LO2, DHDK 1.26 μmol·L^−1)?
A: 1.87%

Q: What about the inhibition at 3.8 µM ([1]; Homo sapiens, read-out: Inhibition rate, LO2, DHDK 3.8 μmol·L^−1) of the same molecule?
A: 2.08%

Q: And the inhibition at 11.3 µM ([1]; Homo sapiens, read-out: Inhibition rate, LO2, DHDK 11.3 μmol·L^−1)?
A: 2.57%

Q: And the “OD value (mean ± SD)” value ([1]; LO2, DHDK 0.14 μmol·L^−1)?
A: 0.69 ± 0.013

Q: What about the “OD value (mean ± SD)” value ([1]; LO2, DHDK 0.42 μmol·L^−1) of the same molecule?
A: 0.68 ± 0.039

Q: And the “OD value (mean ± SD)” value ([1]; LO2, DHDK 1.26 μmol·L^−1)?
A: 0.68 ± 0.022

Q: What about the “OD value (mean ± SD)” value ([1]; LO2, DHDK 3.8 μmol·L^−1) of the same molecule?
A: 0.68 ± 0.031

Q: And the “OD value (mean ± SD)” value ([1]; LO2, DHDK 11.3 μmol·L^−1)?
A: 0.68 ± 0.0066

Q: And the Inhibition rate ([1]; LO2, DHDK 34.0 μmol·L^−1)?
A: 4.17%

Q: What about the “OD value (mean ± SD)” value ([1]; LO2, DHDK 34.0 μmol·L^−1) of the same molecule?
A: 0.67 ± 0.025

Q: What about the “OD value (mean ± SD)” value ([2]; DHDK 0.14 μmol·L^−1) of the same molecule?
A: 0.71 ± 0.0031

Q: And the “OD value (mean ± SD)” value ([2]; DHDK 0.42 μmol·L^−1)?
A: 0.71 ± 0.0098

Q: And the “OD value (mean ± SD)” value ([2]; DHDK 1.26 μmol·L^−1)?
A: 0.71 ± 0.0051

Q: What about the “OD value (mean ± SD)” value ([2]; DHDK 3.8 μmol·L^−1) of the same molecule?
A: 0.70 ± 0.0035

Q: What about the “OD value (mean ± SD)” value ([2]; DHDK 11.3 μmol·L^−1) of the same molecule?
A: 0.69 ± 0.0097

Q: And the “OD value (mean ± SD)” value ([2]; DHDK 34.0 μmol·L^−1)?
A: 0.68 ± 0.0075

Q: What about the inhibition at 0.14 µM [2, 3] of the same molecule?
A: 0.17%

Q: What about the inhibition at 0.42 µM [2, 3] of the same molecule?
A: 0.53%

Q: And the inhibition at 1.26 µM [2, 3]?
A: 1.06%

Q: What about the inhibition at 3.8 µM [2, 3] of the same molecule?
A: 1.35%

Q: And the inhibition at 11.3 µM [2, 3]?
A: 3.53%

Q: And the inhibition at 34 µM [2, 3]?
A: 4.85%

Q: What about the IC50 (SKBR3) of the same molecule?
A: 1.71 ± 0.1 µM

Q: What about the IC50 (N87) of the same molecule?
A: 10.8 ± 0.5 µM

Q: What about the IC50 (SKMEL-28) of the same molecule?
A: 9.26 ± 0.57 µM

Q: And the CL (Tissue distribution; Heart)?
A: 50.93 ± 26.52 L·kg/h

Q: And the CL (Tissue distribution; Kidney)?
A: 244.93 ± 9.95 L·kg/h

Q: And the CL (Tissue distribution; Liver)?
A: 5.846 ± 1.02 L·kg/h

Q: And the CL (Tissue distribution; Lung)?
A: 8.89 ± 1.97 L·kg/h

Q: And the CL (Tissue distribution; Spleen)?
A: 81.66 ± 45.73 L·kg/h

Q: And the AUC(0-inf) (Tissue distribution; Sprague-Dawley (SD), kidney)?
A: 57.2 ± 32.3 ng·h/mL

Q: What about the AUC(0-inf) (Tissue distribution; Sprague-Dawley (SD), lung) of the same molecule?
A: 1630 ± 299 ng·h/mL

Q: And the AUC(0-inf) (Tissue distribution; Sprague-Dawley (SD), spleen)?
A: 207 ± 84.3 ng·h/mL

Q: What about the AUC(0-inf) (Tissue distribution; both, SD, heart) of the same molecule?
A: 414 ± 364 ng·h/mL

Q: What about the AUC(0-inf) (Tissue distribution; both, SD, liver) of the same molecule?
A: 2450 ± 425 ng·h/mL

Q: And the “order of DHDK concentration in different tissues” value (Tissue distribution; rats, 14 mg kg^−1 tail vein)?
A: lung > liver > heart > kidney > spleen

Q: And the “order of clearance rates in tissues” value (Tissue distribution; rats, 14 mg kg^−1 tail vein)?
A: kidney > spleen > heart > lung > liver

Q: What about the IC50 (SKOV3) of the same molecule?
A: 9.59 ± 0.44 µM

Q: What about the IC50 (MDA-MB453) of the same molecule?
A: 10.4 ± 0.92 µM

Q: What about the IC50 (MCF-7) of the same molecule?
A: 9.09 ± 0.46 µM

Q: What about the “AUC(0–t) of DHDK high-dose group as share of cisplatin group” value (in vivo; after dose conversion, DHDK 40 mg kg^−1 vs cisplatin 5 mg kg^−1) of the same molecule?
A: 7.3%

Q: And the AUC(0-inf) (in vivo; rat, in vivo, iv, 14 mg/kg)?
A: 534 ng·h/mL

Q: And the AUC(0-t) (in vivo; rat, in vivo, iv, 14 mg/kg)?
A: 459 ng·h/mL

Q: What about the half-life (in vivo; rat, in vivo, iv, 14 mg/kg) of the same molecule?
A: 1.79 h
